This is an account of results in ChEMBL document CHEMBL1125056, “Heterosubstituted anthracene-9,10-dione analogues. The synthesis and antitumor evaluation of 5,8-bis[(aminoalkyl)amino]naphtho[2,3-b] thiophene-4,9-diones” (1990).

As a reminder, the T/C is the result in the treated group divided by that in the control group, in per cent.

Converted amounts (≈) assume the structure as drawn. Bounds are passed on as bounds.

The subject of test [1] is L1210. Description: T/C in % was determined against L1210 murine leukemia cells at a dose of 8 x3 mg/kg; 60 - day survivors =1/6. The test is classed as functional, Mus musculus.
Test [2] deals with L1210. Description: Compound was tested for the concentration required to inhibit L1210 murine leukemia cell growth by 50% of control. It counts as functional. To be noted: Mus musculus, read-out: ID50 (the source's name). The essentials:
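L1210 cells grown in suspension in McCoy's 5A with 10% horse serum, glutamine, penicillin and streptomycin at 37 °C in 10% CO2. Drug was added from DMSO to 5 × 10^4 cells/mL at final 0.01, 0.1 and 10 μg/mL. After 72 h continuous exposure, cells were counted on a Coulter counter.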

Test [3] deals with L1210. Description: T/C in % was determined against L1210 murine leukemia cells at a dose of 12.5 x2 mg/kg; 60 - day survivors =1/6. It counts as functional, Mus musculus.
Test [4] relates to L1210. Briefly: T/C in % was determined against L1210 murine leukemia cells at a dose of 4 x3 mg/kg 60 - day survivors =3/6. The test is classed as functional, Mus musculus.
Test [5] deals with L1210. Briefly: T/C in % was determined against L1210 murine leukemia cells at a dose of 25x3 mg/kg; 60 - day survivors =3/6. The test is classed as functional, Mus musculus.
Test [6] has as its system L1210. Briefly: T/C in % was determined against L1210 murine leukemia cells at a dose of 6.25 x3 mg/kg; 60 - day survivors =1/6. The test is classed as functional, Mus musculus.
Test [7] deals with L1210. Description: T/C in % was determined against L1210 murine leukemia cells at a dose of 12.5 x3 mg/kg. The test is classed as functional, Mus musculus.
Test [8] deals with L1210. Briefly: T/C in % was determined against L1210 murine leukemia cells at a dose of 50 x3 mg/kg.
In test [9] the test system is L1210. Briefly: T/C in % was determined against L1210 murine leukemia cells at a dose of 25 x3 mg/kg; 60 - day survivors =1/6. The test is classed as functional, Mus musculus.
For test [10], the system named is P388 leukemia (mouse). Description: T/C in % was determined against P388 murine leukemia cells at a dose of 25 x2 mg/kg; 60 - day survivors =0/6.
Test [11] relates to L1210. Description: T/C in % was determined against L1210 murine leukemia cells at a dose of 50 x3 mg/kg; 60 - day survivors =0/6. The test is classed as functional, Mus musculus.
The test system of test [12] is L1210. Description: T/C in % was determined against L1210 murine leukemia cells at a dose of 25 x3 mg/kg; 60 - day survivors =0/6. The test is classed as functional, Mus musculus.
Test [13] deals with P388 leukemia (mouse). Briefly: T/C in % was determined against P388 murine leukemia cells at a dose of 50 x2 mg/kg; 60 - day survivors =0/6.
For test [14], the system named is P388 leukemia (mouse). Description: T/C in % was determined against P388 murine leukemia cells at a dose of 100 x1 mg/kg; Toxic.
In test [15] the test system is L1210. Briefly: T/C in % was determined against L1210 murine leukemia cells at a dose of 12.5x2 mg/kg; 60 - day survivors =0/6. It counts as functional, Mus musculus.

Regarding `NCCNc1ccc(NCCN)c2c1C(=O)c1ccsc1C2=O`, the T/C is given as 400% in the test with L1210 [1], 386% in the test on L1210 [3] and 325% with L1210 [4]. Moreover, the IC50 in the test on L1210 [2] was found to be 0.026 µg/mL (≈ 0.0787 µM).
On to `O=C1c2ccsc2C(=O)c2c(NCCNCCO)ccc(NCCNCCO)c21`, for which the values for the T/C in the test with L1210 [5] and in the test on L1210 [6] were 333% and 403%, respectively. The IC50 in the test on L1210 [2] is 0.064 µg/mL (≈ 0.153 µM).
As for `O=C1c2ccsc2C(=O)c2c(NCCO)ccc(NCCO)c21`, the IC50 in the test on L1210 [2] was > 10 µg/mL.
Regarding `O=C1c2ccccc2C(=O)c2c(NCCNCCO)ccc(NCCNCCO)c21` [AMETANTRONE], the T/C with L1210 [7] amounted to 177%; with L1210 [8], 146%; in the test on L1210 [9], 203%.
As for `CN(C)CCNc1ccc(NCCN(C)C)c2c1C(=O)c1ccsc1C2=O`, the T/C in the test with P388 leukemia (mouse) [10] is 108%; in the test with L1210 [11] it was 109%; with L1210 [12] it was 107%; in the test on P388 leukemia (mouse) [13], 128%; in the test with P388 leukemia (mouse) [14] it was “Toxic”. Moreover, in the test with L1210 [2], the IC50 was 0.038 µg/mL (≈ 0.0983 µM).
With `O=C1c2ccsc2C(=O)c2c(NCCN3CC3)ccc(NCCN3CC3)c21`, the T/C was 112% in the test on P388 leukemia (mouse) [10], 114% with P388 leukemia (mouse) [13] and 104% in the test with L1210 [15]. In addition, in the test on L1210 [2], the IC50 was 0.0035 µg/mL (≈ 0.00915 µM).
In the case of `O=C1c2ccsc2C(=O)c2c(NCCBr)ccc(NCCBr)c21`, the IC50 in the test on L1210 [2] worked out at 5.2 µg/mL (≈ 11.3 µM).
